Hits are enriched below; roughly 2.5% of the tested compounds scored in any of these assays.
MBD2 DNA inh = MBD2-methylated oligo binding inhibition. AID 686964. TR-FRET, MBD2 binding to methylated oligonucleotide. 370,000 tested, 0.31% active. inhibition, % at 4.4 µM. Q9UBB5; in the data active means inhibition above about 13%
Target sequence (Q9UBB5 whole entry, looked up): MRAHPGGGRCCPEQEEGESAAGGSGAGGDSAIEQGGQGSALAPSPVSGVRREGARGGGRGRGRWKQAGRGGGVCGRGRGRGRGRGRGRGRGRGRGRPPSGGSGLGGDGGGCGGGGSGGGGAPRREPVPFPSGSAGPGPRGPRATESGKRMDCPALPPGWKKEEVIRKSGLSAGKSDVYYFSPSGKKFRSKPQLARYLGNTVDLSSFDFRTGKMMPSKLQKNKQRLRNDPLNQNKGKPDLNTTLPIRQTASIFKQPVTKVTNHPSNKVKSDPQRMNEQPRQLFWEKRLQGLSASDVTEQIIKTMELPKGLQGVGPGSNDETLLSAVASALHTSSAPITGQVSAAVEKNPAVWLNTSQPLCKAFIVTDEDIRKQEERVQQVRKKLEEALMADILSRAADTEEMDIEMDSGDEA
Rin1-Abl PPI inh = human Rin1-Abl interaction inhibition. P00519+Q13671. TR-FRET Rin1/Abl binding, biochemical. inhibition, % at 7.35 µM. 360,000 tested, 0.4% active; in the data active means inhibition above about 5%, passing the limit was not always enough
Arr AP2 block = blocks beta-arrestin peptide binding to AP2 adaptin; AID 504490; inhibition, % at 10 µM; 340,000 tested, 0.31% active; FITC-arrestin peptide / GST-AP2 beads, flow cytometry; AP2 beta2 appendage carries R879A mutation;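 active means inhibition above a set limit, near 3 SD of compounds lacking own fluorescence, cut at about 54% in these data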;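 further: plate controls were DMSO wells for no effect and 5 µM unlabelled arrestin peptide for full effect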
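Material – AP2 appendage R879A on GSH beads · Buffer or medium – PBS with 0.05% Tween 20 and 0.1% BSA · Probe or stimulus – fluorescein-tagged arrestin peptide at 50 nM final · Incubation – compound with beads 12 min RT, then probe 1 h RT · Detection – high-throughput flow cytometry of beads, ex 488, em 535 nm · Evaluation – percent response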
UHRF1 binding = human UHRF1 methylated DNA binding inhibitors; inhibition, % at 4.4 µM; UHRF1 binding to methylated oligo, TR-FRET; Q96T88; 370,000 tested, 0.75% active; in the data active means inhibition above about 21%;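 further: UHRF1 SRA domain binding a hemimethylated CpG hairpin DNA probe; 0% = median of test compound wells and 100% = reference inhibitor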
ABHD5 PLIN5 PPI = blocks binding of human ABHD5 to perilipin-5; Q00G26+Q8WTS1; Split G. princeps luciferase complementation, luminescence, 4 h; inhibition, % at 4 µM; 360,000 tested, 0.78% active; AID 602281;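 active means inhibition above the mean inhibition across every tested compound plus 3 SD, cut at about 22% in these data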;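 further: 0% = DMSO only wells and the 100% control is not disclosed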
Beta2AR agonist = agonists of human beta-2 adrenergic receptor inducing internalization; P07550; response, % (no concentration beside the values); Am2.2-beta2AR cells, FAP receptor internalization, flow cytometry; 340,000 tested, 0.43% active; AID 504454;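 active means response above a set limit, near 3 SD of response in nonfluorescent compounds, cut at about 42% in these data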
The depositor's hits bear a star; / = not tested or not shown.

SMILES | MBD2 DNA inh | Rin1-Abl PPI inh | Arr AP2 block | UHRF1 binding | ABHD5 PLIN5 PPI | Beta2AR agonist
Cc1cccc(N2CCN(c3ccc4cc(S(=O)(=O)N5CCCCC5)ccc4n3)CC2)c1C | 11 | 1 | 2 | 23* | 2 | -4
O=C(NC1CCCCN(Cc2ccc(OC(F)(F)F)cc2)C1=O)c1cccc(F)c1 (centres undefined) | -1 | / | / | -2 | / | /
CCCCOc1ccc(Nc2cc(Cl)ccc2C(=O)O)cn1 | 12 | 3 | 7 | 22* | 9 | 6
O=C(Nc1ccc2c(c1)C(=O)NC2=O)c1cccc(C(F)(F)F)c1 | 7 | 2 | 4 | 21* | -2 | -4
O=C(O)CCCNc1n[nH]c(=O)[nH]c1=O | 1 | 0 | 2 | 26* | 1 | -4
CCc1ccc2[nH]c(=O)c(C3C(C#N)=C(N)Oc4c3ccc3cccnc43)cc2c1 (centres undefined) | -12 | 10* | 3 | -11 | -6 | -10
Cc1cc(OC(C)CCN2CCC(C(O)(c3ccccc3)c3ccccc3)CC2)ccc1Br (centres undefined) | -6 | / | / | -2 | / | /
COc1ccccc1-c1c(C)nn2c(N3CCN(c4ccccc4OC)CC3)cc(C)nc12 | 1 | -1 | 4 | 26* | -6 | 10
O=[N+]([O-])c1cc(Br)cc(/C=N/n2cnnc2)c1O | -12 | -2 | 8 | 40* | 0 | 11
COc1ccc(C2Nc3ccccc3C(=O)N2NS(=O)(=O)c2ccc(C)cc2)c(OC)c1 (centres undefined) | 1 | 0 | 16 | 3 | 3 | 3
N#C/C(=C\c1ccncc1)c1nc2ccccc2c(=O)[nH]1 | -1 | 4 | 30 | 44* | 2 | 2
COc1ccc(CCCNC(=O)C2CCC(=O)N(Cc3ccc(Cl)cc3)C2)cc1 (centres undefined) | 4 | 0 | -1 | 26* | 9 | -7
O=C(COc1ccc(OCc2ccccc2)cc1)NN=C1CCCC1 | 13 | 2 | 7 | 34* | 1 | 1
Cc1ccn2c(Nc3ccc4c(c3)OCO4)c(-c3ccccn3)nc2c1 | -16 | -6 | 33 | -19 | -10 | -1
C[C@H]1CN([C@@H](C)CO)C(=O)CCCn2nncc2CO[C@@H]1CN(C)Cc1ccccc1 | 5 | -5 | / | 35* | 0 | /
CCC[C@H]1[C@@H](NS(=O)(=O)c2ccccc2[N+](=O)[O-])CC[C@@]23CCCN2C(=O)CCC[C@@H]13 | -4 | / | / | -1 | / | /
Cc1ccc(-c2cc(-c3nnc(SCC(=O)N4CCOCC4)n3N)[nH]n2)cc1 | 1 | / | / | -2 | / | /
CSCCC(NC(=O)C12CC3CC(CC(C3)C1)C2)C(=O)OCC(=O)c1ccc(Cl)cc1 (centres undefined) | 1 | 6 | 3 | -2 | 5 | 7
Cc1ccc(Cc2c(-c3ccc(Cl)cc3)nc3cc(C)c(Br)c(C)n23)cc1 | 3 | 2 | / | 17 | 7 | /
Cc1nn(C)c(C)c1C1C(C#N)=C(N)OC2=C1C(=O)CCC2 (centres undefined) | 9 | -3 | 12 | 21* | 5 | 2
O=C1CCC[C@H]2C[C@H](NCc3ccc(Br)cc3)CC[C@]23CCCN13 | -1 | / | / | 1 | / | /
NS(=O)(=O)c1ccc(N/C=C\C(=O)c2ccc3ccccc3c2)cc1 | 9 | -5 | -8 | 22* | 5 | 0
O=C(CSc1nnc(-c2cnccn2)n1-c1ccccc1)c1ccccc1Br | -2 | / | / | -1 | / | /
CCNC(=O)/C(C#N)=C/c1c(N2CCOCC2)nc2ccccn2c1=O | -4 | 5 | -2 | -4 | 2 | 47*
CC(C)(C)C1C/C(=C/c2ccccn2)C(=O)/C(=C/c2ccccn2)C1 (centres undefined) | / | -2 | -12 | / | 72* | 85*
SMILES | MBD2 DNA inh | Rin1-Abl PPI inh | Arr AP2 block | UHRF1 binding | ABHD5 PLIN5 PPI | Beta2AR agonist
CCCSc1nnc(CNS(=O)(=O)c2ccc(C)cc2)n1C | -1 | 3 | 26 | 0 | 22* | 3
COc1ccc(NC(=O)C(C2CC2)n2c(=O)c(-c3ccco3)nc3ccccc32)cc1 (centres undefined) | -4 | / | / | -3 | -6 | /
O=C(Nc1ccc(OC(F)(F)F)cc1)Nc1c(-c2ccc(C(F)(F)F)cc2)nc2ncccn12 | -3 | / | / | -1 | / | /
Cc1ccccc1-n1sc2cc(F)ccc2c1=O | 8 | 4 | -7 | -2 | 91* | 7
CCCc1nnc(NC(=O)CCC(=O)NC2CCCC2)s1 | 4 | -2 | -4 | 23* | -7 | -5
CC1(C)NC(=O)N(CCOCCOc2ccccc2-c2ccccc2)C1=O | 1 | 0 | -25 | 28* | -3 | -2
CC(=O)N1CCN(CC(C)(C)NS(=O)(=O)c2ccccc2)CC1 | -1 | 0 | -6 | 0 | 0 | 1
Cc1ccc(S(=O)(=O)/N=C2\C=C(Nc3cccc(C(=O)O)c3)C(=O)c3ccccc32)cc1 | -3 | 1 | 19 | 7 | 8 | 31
O=C(Oc1ccc2ccccc2c1Br)N1CCCCCC1 | 6 | -8 | 0 | 1 | -1 | 62*
CC(=O)Nc1cccc(C(=O)/C=C/c2ccco2)c1 | 0 | -2 | 5 | 1 | 29* | -4
CC(=O)Nc1ccc(S(=O)(=O)Nc2nc3ccccc3nc2Nc2ccc(C(=O)O)c(O)c2)cc1 | 2 | 3 | 32 | 26* | -2 | 0
CCc1ccc(OCC(=O)NC(=S)Nc2ccc(C(C)=O)cc2)c(Br)c1 | 7 | 2 | 28 | 24* | 2 | 10
Cc1ccn2c(CC(C)(C)C)c(-c3ccc(F)cc3)nc2c1 | 4 | -5 | / | 22* | -9 | /
Cc1oc(-c2ccc3c(c2)OCCO3)cc1C(=O)NCC(=O)O | -4 | 6 | 11 | -4 | 22* | 0
Cc1ccc(S(=O)(=O)N(CCc2ccccc2)CC(=O)N2CCOCC2)cc1 | -2 | / | / | 2 | / | /
Cc1cc(C=O)c(C)n1-c1ccc(Cl)c(C(=O)O)c1 | 3 | -3 | 1 | 47* | -2 | -2
O=C(NC1CCCCN(Cc2cccc(C(F)(F)F)c2)C1=O)c1c(F)cccc1F (centres undefined) | 3 | / | / | -2 | / | /
COC(=O)[C@]12C[C@H](CC(=O)N3CCN(C(=O)C4CC4)CC3)C(=O)N(Cc3ccco3)C1=C[C@H](C(C)C)O[C@@H]2C1CC1 | 6 | / | / | 6 | / | /
CCCCOCCCNC(=O)C[C@H]1C(=O)N(CCCOC)C2=CCCCC[C@]21C(=O)OC | 2 | / | / | 0 | / | /
CCN(CC(=O)NCc1cccs1)C(=O)c1ccc(Cl)c(Cl)c1 | -2 | -1 | 13 | 35* | 6 | -2
CC(=O)c1cccc(NC(=O)c2cc(C)no2)c1 | 0 | 0 | 3 | 64* | 0 | 13
CCn1c(=O)c(C(=O)NNS(=O)(=O)c2ccc(Br)cc2)c(O)c2ccccc21 | 3 | 2 | 24 | 35* | -4 | 4
